Experimental data published in ChEMBL document CHEMBL5058577, “EUbOPEN Chemogenomics Library 2 (Multiplex)” (2022).

Tested on: U2OS
Assay: Multiplex assay against U2OS
Assay type: toxicity, cell-based
Conditions: human
Outline: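 Hoechst33342, BioTracker Green Microtubule Cytoskeleton Dye, MitoTracker Red and Annexin V Alexa Fluor 680 were added to live cells at seeding, and imaging on a CQ1 microscope at 37°C and 5% CO2 followed compound addition. Gating by CellPathfinder machine learning separated cells into Hoechst high-intensity objects or normal cells, then normal cells into healthy, pyknosed or fragmented nuclei, then pyknosed cells into mitotic or apoptotic. Per cents of healthy-nucleus cells are reported for the tubulin, mitochondrial-mass and membrane-permeability phenotypes.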

[1] = 12 h, 1 µM, compound concentration 1 uM, replicate 1
[2] = 12 h, 1 µM, compound concentration 1 uM, replicate 2
[3] = 12 h, 10 µM, compound concentration 10 uM, replicate 1
[4] = 12 h, 10 µM, compound concentration 10 uM, replicate 2
[5] = 24 h, 1 µM, compound concentration 1 uM, replicate 1
[6] = 24 h, 1 µM, compound concentration 1 uM, replicate 2
[7] = 24 h, 10 µM, compound concentration 10 uM, replicate 1
[8] = 24 h, 10 µM, compound concentration 10 uM, replicate 2
[9] = 48 h, 1 µM, compound concentration 1 uM, replicate 1
[10] = 48 h, 1 µM, compound concentration 1 uM, replicate 2
[11] = 48 h, 10 µM, compound concentration 10 uM, replicate 1
[12] = 48 h, 10 µM, compound concentration 10 uM, replicate 2

O=C(O)Cc1ccccc1Nc1c(Cl)cccc1Cl [DICLOFENAC]
Population Apoptotic (%) [1]: 90% | Population Fragmented Nuclei (%) [1]: 15% | Population Healthy Nuclei (%) [1]: 78% | Population Hoechst High Intensity Objects (%) [1]: 5% | Population Membrane Permeable-Phenotype (%) [1]: 4% | Population Mitochondria Different-Phenotype (%) [1]: 4% | Population Mitotic Cells (%) [1]: 10% | Population Normal (%) [1]: 94% | Population Pyknosed Nuclei (%) [1]: 6% | Population Tubulin-Different-Phenotype (%) [1]: 4% | Total Cell Count [1]: 164 | Population Apoptotic (%) [2]: 84% | Population Fragmented Nuclei (%) [2]: 13% | Population Healthy Nuclei (%) [2]: 76% | Population Hoechst High Intensity Objects (%) [2]: 0% | Population Membrane Permeable-Phenotype (%) [2]: 5% | Population Mitochondria Different-Phenotype (%) [2]: 2% | Population Mitotic Cells (%) [2]: 15% | Population Normal (%) [2]: 99% | Population Pyknosed Nuclei (%) [2]: 10% | Population Tubulin-Different-Phenotype (%) [2]: 2% | Population Apoptotic (%) [3]: 75% | Population Fragmented Nuclei (%) [3]: 20% | Population Healthy Nuclei (%) [3]: 68% | Population Hoechst High Intensity Objects (%) [3]: 2% | Population Membrane Permeable-Phenotype (%) [3]: 8% | Population Mitochondria Different-Phenotype (%) [3]: 4% | Population Mitotic Cells (%) [3]: 25% | Population Normal (%) [3]: 97% | Population Pyknosed Nuclei (%) [3]: 11% | Population Tubulin-Different-Phenotype (%) [3]: 4% | Total Cell Count [3]: 258 | Population Apoptotic (%) [4]: 72% | Population Fragmented Nuclei (%) [4]: 14% | Population Healthy Nuclei (%) [4]: 76% | Population Hoechst High Intensity Objects (%) [4]: 3% | Population Mitochondria Different-Phenotype (%) [4]: 3% | Population Mitotic Cells (%) [4]: 27% | Population Normal (%) [4]: 96% | Population Pyknosed Nuclei (%) [4]: 9% | Population Tubulin-Different-Phenotype (%) [4]: 8% | Population Apoptotic (%) [5]: 92% | Population Fragmented Nuclei (%) [5]: 15% | Population Healthy Nuclei (%) [5]: 76% | Population Hoechst High Intensity Objects (%) [5]: 4% | Population Membrane Permeable-Phenotype (%) [5]: 2% | Population Mitochondria Different-Phenotype (%) [5]: 2% | Population Mitotic Cells (%) [5]: 7% | Population Normal (%) [5]: 95% | Population Pyknosed Nuclei (%) [5]: 7% | Population Tubulin-Different-Phenotype (%) [5]: 2% | Total Cell Count [5]: 191 | Population Apoptotic (%) [6]: 87% | Population Fragmented Nuclei (%) [6]: 19% | Population Healthy Nuclei (%) [6]: 70% | Population Hoechst High Intensity Objects (%) [6]: 3% | Population Membrane Permeable-Phenotype (%) [6]: 5% | Population Mitotic Cells (%) [6]: 12% | Population Normal (%) [6]: 96% | Population Pyknosed Nuclei (%) [6]: 10% | Total Cell Count [6]: 165 | Population Apoptotic (%) [7]: 72% | Population Fragmented Nuclei (%) [7]: 17% | Population Healthy Nuclei (%) [7]: 72% | Population Hoechst High Intensity Objects (%) [7]: 0% | Population Membrane Permeable-Phenotype (%) [7]: 3% | Population Mitochondria Different-Phenotype (%) [7]: 1% | Population Mitotic Cells (%) [7]: 27% | Population Normal (%) [7]: 99% | Population Pyknosed Nuclei (%) [7]: 10% | Population Tubulin-Different-Phenotype (%) [7]: 2% | Total Cell Count [7]: 311 | Population Apoptotic (%) [8]: 81% | Population Fragmented Nuclei (%) [8]: 15% | Population Healthy Nuclei (%) [8]: 77% | Population Hoechst High Intensity Objects (%) [8]: 1% | Population Membrane Permeable-Phenotype (%) [8]: 5% | Population Mitochondria Different-Phenotype (%) [8]: 2% | Population Mitotic Cells (%) [8]: 18% | Population Normal (%) [8]: 98% | Population Pyknosed Nuclei (%) [8]: 7% | Population Tubulin-Different-Phenotype (%) [8]: 4% | Total Cell Count [8]: 153 | Population Apoptotic (%) [9]: 100% | Population Fragmented Nuclei (%) [9]: 17% | Population Healthy Nuclei (%) [9]: 71% | Population Hoechst High Intensity Objects (%) [9]: 4% | Population Membrane Permeable-Phenotype (%) [9]: 4% | Population Mitochondria Different-Phenotype (%) [9]: 2% | Population Mitotic Cells (%) [9]: 0% | Population Normal (%) [9]: 95% | Population Pyknosed Nuclei (%) [9]: 10% | Population Tubulin-Different-Phenotype (%) [9]: 2% | Total Cell Count [9]: 271 | Population Apoptotic (%) [10]: 83% | Population Fragmented Nuclei (%) [10]: 15% | Population Healthy Nuclei (%) [10]: 70% | Population Hoechst High Intensity Objects (%) [10]: 3% | Population Mitochondria Different-Phenotype (%) [10]: 4% | Population Mitotic Cells (%) [10]: 16% | Population Normal (%) [10]: 96% | Population Pyknosed Nuclei (%) [10]: 14% | Population Tubulin-Different-Phenotype (%) [10]: 4% | Total Cell Count [10]: 216 | Population Apoptotic (%) [11]: 86% | Population Fragmented Nuclei (%) [11]: 16% | Population Healthy Nuclei (%) [11]: 73% | Population Hoechst High Intensity Objects (%) [11]: 2% | Population Membrane Permeable-Phenotype (%) [11]: 6% | Population Mitochondria Different-Phenotype (%) [11]: 1% | Population Mitotic Cells (%) [11]: 13% | Population Normal (%) [11]: 97% | Population Pyknosed Nuclei (%) [11]: 10% | Population Tubulin-Different-Phenotype (%) [11]: 2% | Total Cell Count [11]: 436 | Population Apoptotic (%) [12]: 100% | Population Fragmented Nuclei (%) [12]: 12% | Population Healthy Nuclei (%) [12]: 75% | Population Hoechst High Intensity Objects (%) [12]: 1% | Population Mitotic Cells (%) [12]: 0% | Population Normal (%) [12]: 98% | Population Pyknosed Nuclei (%) [12]: 11% | Population Tubulin-Different-Phenotype (%) [12]: 6% | Total Cell Count [12]: 220
